Measured values as given in ChEMBL document CHEMBL2202989, “New adamantane phenylalkylamines with σ-receptor binding affinity and anticancer activity, associated with putative antagonism of neuropathic pain” (J Med Chem, 2012).

Assays:
BXPC-3 [1] = test: Antitumor activity against human BxPC3 cells xenografted in SCID mouse assessed as tumor growth inhibition at 10 mg/kg, ip administered 5 times a week for one cycle relative to control; type: functional; conditions: BXPC-3, ip, route intraperitoneal, read-out: TGI
[2] = (§1) Growth inhibition of human NHDF cells after 48 hrs by SRB assay; type: cell-based; conditions: NHDF cells
Summary of the method: (§2)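 Cells grown in RPMI 1640 with 5% heat-inactivated FCS, 2 mM L-glutamine and antibiotics, 37 °C, 5% CO2. Seeded at 3500–30000 cells/well and left 24 h before dosing. DMSO solutions added at 10-fold dilutions from 100 to 0.01 μM for 48 h. Cells TCA-fixed and SRB-stained, absorbance read at 540 nm; GI50 derived against the time-zero plate.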

NHDF = test: as §1; type: cell-based; conditions: nhdf, 48 h; summary of the method: as §2
[3] = Growth inhibition of human MSC cells after 48 hrs by SRB assay; type: cell-based; summary of the method: as §2
[4] = (§3) Growth inhibition of human HUVEC cells after 48 hrs by SRB assay; type: cell-based; conditions: HUVEC cells; summary of the method: as §2
HUVEC = test: as §3; type: cell-based; conditions: huvec, 48 h; summary of the method: as §2
BXPC-3 [5] = test: Growth inhibition of human BxPC3 cells after 48 hrs by SRB assay; type: functional; conditions: BXPC-3, 48 h; summary of the method: as §2
SK-HEP1 = test: Growth inhibition of human SKHEP1 cells after 48 hrs by SRB assay; type: functional; conditions: SK-HEP1, 48 h; for CC50: read-out: LC50 (the source's name); summary of the method: as §2
HL-60(TB) = test: Growth inhibition of human HL-60(TB) cells after 48 hrs by SRB assay; type: functional; conditions: HL-60, 48 h
Summary of the method: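 Cells kept in RPMI 1640 with 5% FCS at 37 °C, 5% CO2, and seeded 24 h before dosing. Compound given from DMSO at 10-fold dilutions, 100 to 0.01 μM, for 48 h. Cells fixed with TCA, stained with SRB, absorbance read at 540 nm. GI50 taken from a time-zero plate.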

U-251 = test: Growth inhibition of human U251 cells after 48 hrs by SRB assay; type: functional; conditions: U-251, 48 h; for CC50: read-out: LC50 (the source's name); summary of the method: as §2
IGROV-1 = test: Growth inhibition of human IGROV1 cells after 48 hrs by SRB assay; type: functional; conditions: IGROV-1, 48 h; for CC50: read-out: LC50 (the source's name); summary of the method: as §2
PC-3 [6] = test: Growth inhibition of human PC3 cells after 48 hrs by SRB assay; type: functional; conditions: PC-3, 48 h; for CC50: read-out: LC50 (the source's name); summary of the method: as §2
MCF7 = test: Growth inhibition of human MCF7 cells after 48 hrs by SRB assay; type: functional; conditions: MCF7, 48 h; for CC50: read-out: LC50 (the source's name); summary of the method: as §2
DU-145 [7] = test: Growth inhibition of human DU145 cells after 48 hrs by SRB assay; type: functional; conditions: DU-145, 48 h; for CC50: read-out: LC50 (the source's name); summary of the method: as §2
HCT-116 = test: Growth inhibition of human HCT116 cells after 48 hrs by SRB assay; type: functional; conditions: HCT-116, 48 h; for CC50: read-out: LC50 (the source's name); summary of the method: as §2
HCT-15 = test: Growth inhibition of human HCT15 cells after 48 hrs by SRB assay; type: functional; conditions: HCT-15, 48 h; for CC50: read-out: LC50 (the source's name); summary of the method: as §2
[8] = Displacement of [3H]batrachotoxin benzoate from Na+ channel after 60 mins by liquid scintillation counting
Summary of the method: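 Na+ channel site 2 binding: vesicle preparation (150−500 μg protein) incubated 60 min with 20−25 nM [3H]BTX-B and 50 μg Leiurius quinquestriatus venom. Buffer was 130 mM choline chloride, 50 mM HEPES/Tris pH 7.4, glucose, MgSO4, KCl, BSA. Filtered on GF/C with cold washes; scintillation counting. Nonspecific binding defined with 250 μM veratridine.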

[9] = Displacement of [3H]1,3-di-otolylguanidine from sigma 2 receptor in rat cerebral cortex membranes; type: cell membranes, Membrane
Summary of the method: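 Rat cerebral cortex membranes incubated with 5 nM [3H]DTG plus 300 nM (+)-pentazocine to mask σ1 sites, together with a range of test concentrations, 2 h at 22 °C in Tris-HCl, pH 7.4. Nonspecific binding defined with 10 μM haloperidol.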

[10] = target: Sigma non-opioid intracellular receptor 1 (Homo sapiens, UniProt Q99720); test: Displacement of [3H]-(+)-pentazocine from sigma 1 receptor in human Jurkat cell membrane; type: cell membranes
Sequence of Sigma non-opioid intracellular receptor 1 (Q99720 whole entry): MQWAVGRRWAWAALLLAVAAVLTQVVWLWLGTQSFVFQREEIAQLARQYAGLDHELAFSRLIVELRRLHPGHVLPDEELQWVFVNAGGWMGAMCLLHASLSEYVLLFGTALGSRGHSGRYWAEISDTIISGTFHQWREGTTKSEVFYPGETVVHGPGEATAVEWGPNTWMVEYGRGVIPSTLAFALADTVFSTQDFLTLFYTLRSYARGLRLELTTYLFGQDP
Summary of the method: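 Jurkat cell membranes incubated with 8 nM [3H](+)-pentazocine and a range of test concentrations for 2 h at 22 °C in Tris-HCl buffer, pH 7.4. Nonspecific binding defined with 10 μM haloperidol. Run in triplicate.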

MIA PaCa-2 = test: Growth inhibition of human MIAPaCa2 cells after 48 hrs by SRB assay; type: functional; conditions: MIA PaCa-2, 48 h; summary of the method: as §2
OVCAR-5 = test: Growth inhibition of human OVCAR5 cells after 48 hrs by SRB assay; type: functional; conditions: OVCAR-5, 48 h; summary of the method: as §2
PC-3 [11] = test: Antitumor activity against human PC3 cells xenografted in SCID mouse assessed as tumor growth inhibition at 20 mg/kg, ip administered once a week for two cycles measured after 2 cycles relative to control; type: functional; conditions: PC-3, ip, route intraperitoneal, read-out: TGI
Summary of the method: (§4)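 PC3 xenografts were grown in SCID mice (10^6 cells per inoculum), 14 mice (28 tumors) per group, dosed ip from about 100 mm3. The test agent was given in 5% Tween 80; paclitaxel was given in Cremophor diluted in saline, with a vehicle of 1:1 ethanol/Cremophor diluted 1:3 in saline. Volume and %ΔT/ΔC were derived from caliper readings twice weekly. Occurrence of primary tumors and of axillary and bone metastases was scored (n = 7). Two-tailed t test.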

DU-145 [12] = test: Antitumor activity against human DU145 cells xenografted in SCID mouse assessed as tumor growth inhibition at 20 mg/kg, ip administered once a week for two cycles measured after 2 cycles relative to control; type: functional; conditions: DU-145, ip, route intraperitoneal, read-out: TGI
Summary of the method: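 DU145 xenografts were grown in SCID mice from 10^6-cell inocula, with at least 30 animals in total. Treatment started ip at a mean tumor volume of about 100 mm3. The test agent was given in 5% Tween 80; paclitaxel was dissolved in Cremophor and diluted in saline. Caliper volumes were taken twice weekly and %ΔT/ΔC calculated; two-tailed t test.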

PC-3 [13] = test: Antitumor activity against human PC3 cells xenografted in SCID mouse assessed as bone metastasis at 20 mg/kg, ip administered once a week for two cycles measured after 2 cycles relative to control; type: functional; conditions: route intraperitoneal; summary of the method: as §4
PC-3 [14] = test: Antitumor activity against human PC3 cells xenografted in SCID mouse assessed as axillary metastasis at 20 mg/kg, ip administered once a week for two cycles measured after 2 cycles relative to control; type: functional; conditions: route intraperitoneal; summary of the method: as §4
PC-3 [15] = test: Antitumor activity against human PC3 cells xenografted in SCID mouse assessed as primary tumor occurrence at 20 mg/kg, ip administered once a week for two cycles measured after 2 cycles relative to control; type: functional; conditions: route intraperitoneal; summary of the method: as §4
[16] = read-out: LC50 (the source's name)

Compound | GI50 at 48 h [2] | LC50 (NHDF) | TGI (NHDF) | TGI [3] | GI50 at 48 h [4] | LC50 (HUVEC) | TGI (HUVEC) | GI50 (BXPC-3 [5]) | LC50 (BXPC-3 [5]) | TGI (BXPC-3 [5]) | GI50 (SK-HEP1) | TGI (SK-HEP1) | GI50 (U-251) | TGI (U-251) | CC50 (U-251) | GI50 (MCF7) | TGI (MCF7) | CC50 (MCF7) | IC50 [9] | IC50 [10] | further results
Nc1ccn([C@@H]2O[C@H](CO)[C@@H](O)[C@@H]2O)c(=O)n1 [CYTARABINE] |  |  |  |  |  |  |  |  |  |  |  |  |  |  |  |  |  |  |  |  | inhibition in vivo at 10 mg/kg (BXPC-3 [1]): 23.8%
c1ccc(C(c2ccc(CCCN3CCNCC3)cc2)C23CC4CC(CC(C4)C2)C3)cc1 (centres undefined) | 4.07 µM | 9.58 µM | 6.82 µM | 7.28 µM | 3.97 µM | 100 µM | 7.17 µM | 3.38 µM | 0.00944 µM | 6.41 µM | 3.67 µM | 6.19 µM | 3.3 µM | 5.87 µM | 0.00844 µM | 3.1 µM | 5.97 µM | 0.00884 µM | 0.461 µM | 0.042 µM | CC50 (SK-HEP1): 0.0087 µM; GI50 (HL-60(TB)): 0.00301 µM; TGI (HL-60(TB)): 0.00822 µM; CC50 (HL-60(TB); [16]): 0.1 µM; GI50 (IGROV-1): 3.29 µM; TGI (IGROV-1): 6.34 µM; CC50 (IGROV-1): 0.00939 µM; GI50 (PC-3 [6]): 3.06 µM; TGI (PC-3 [6]): 5.71 µM; CC50 (PC-3 [6]): 0.00837 µM; GI50 (DU-145 [7]): 2.83 µM; TGI (DU-145 [7]): 5.65 µM; CC50 (DU-145 [7]): 0.00846 µM; GI50 (HCT-116): 2.96 µM; TGI (HCT-116): 5.85 µM; CC50 (HCT-116): 0.00874 µM; GI50 (HCT-15): 3.15 µM; TGI (HCT-15): 6.13 µM; CC50 (HCT-15): 0.00911 µM; IC50 [8]: > 1 µM
c1ccc(C(c2ccc(CCCN3CCCCC3)cc2)C23CC4CC(CC(C4)C2)C3)cc1 (centres undefined) | 2.83 µM | 9.47 µM | 6.15 µM | 1.93 µM | 3.27 µM | 9.18 µM | 6.23 µM | 3.78 µM | 0.00917 µM | 6.47 µM | 3.25 µM | 5.97 µM | 4.61 µM | 7.19 µM | 0.00977 µM | 2.41 µM | 6.07 µM | 0.00963 µM | 0.013 µM | 0.0123 µM | CC50 (SK-HEP1): 0.00868 µM; GI50 (PC-3 [6]): 3.92 µM; TGI (PC-3 [6]): 7.32 µM; CC50 (PC-3 [6]): 0.0107 µM; GI50 (DU-145 [7]): 5.18 µM; TGI (DU-145 [7]): 8.17 µM; CC50 (DU-145 [7]): 0.0112 µM; GI50 (HCT-116): 3.37 µM; TGI (HCT-116): 5.99 µM; CC50 (HCT-116): 0.00861 µM; GI50 (HCT-15): 3.89 µM; TGI (HCT-15): 6.78 µM; CC50 (HCT-15): 0.00968 µM; IC50 [8]: > 0.1 µM
CN1CCN(CCc2ccc(C(c3ccccc3)C34CC5CC(CC(C5)C3)C4)cc2)CC1 (centres undefined) | 4.18 µM | 100 µM | 8.07 µM | 6.39 µM | 3.32 µM | 9.6 µM | 6.46 µM | 5.76 µM | 0.1 µM | 19.9 µM | 3.69 µM | 6.36 µM | 3.37 µM | 6.09 µM | 0.00881 µM | 2.77 µM | 5.7 µM | 0.0086 µM | 0.0801 µM | 0.0029 µM | CC50 (SK-HEP1): 0.00902 µM; GI50 (MIA PaCa-2): 7.5 µM; TGI (MIA PaCa-2): 36 µM; CC50 (MIA PaCa-2; [16]): 0.0762 µM; GI50 (OVCAR-5): 17.4 µM; TGI (OVCAR-5): 29.3 µM; CC50 (OVCAR-5; [16]): 0.0624 µM; GI50 (IGROV-1): 4.29 µM; TGI (IGROV-1): 8.93 µM; CC50 (IGROV-1): 0.0136 µM; GI50 (PC-3 [6]): 4.57 µM; TGI (PC-3 [6]): 9 µM; CC50 (PC-3 [6]): 0.0135 µM; GI50 (HCT-15): 4.64 µM; TGI (HCT-15): 8.26 µM; CC50 (HCT-15): 0.1 µM
c1ccc(CN2CCN(CCCc3ccc(C(c4ccccc4)C45CC6CC(CC(C6)C4)C5)cc3)CC2)cc1 (centres undefined) | 39.5 µM | 100 µM | 100 µM |  |  |  |  | 36.8 µM | 0.1 µM | 100 µM |  |  | 36.4 µM | 79.1 µM | 0.1 µM | 6.76 µM | 61.7 µM | 0.1 µM | 0.0283 µM | 0.0361 µM | GI50 (HCT-116): 7.72 µM; TGI (HCT-116): 39.7 µM; CC50 (HCT-116): 0.0829 µM; IC50 [8]: 0.0115 µM
CC(=O)O[C@H]1C(=O)[C@@]2(C)[C@H]([C@H](OC(=O)c3ccccc3)[C@]3(O)C[C@H](OC(=O)[C@H](O)[C@@H](NC(=O)c4ccccc4)c4ccccc4)C(C)=C1C3(C)C)[C@]1(OC(C)=O)CO[C@@H]1C[C@@H]2O [PACLITAXEL] |  |  |  |  |  |  |  |  |  |  |  |  |  |  |  |  |  |  |  |  | inhibition in vivo at 20 mg/kg (PC-3 [11]): 79.1%; inhibition in vivo at 20 mg/kg (DU-145 [12]): 26.6%; Activity (PC-3 [13]): 86%; Activity (PC-3 [14]): 14%; Activity (PC-3 [15]): 100%
